The source of these data is article PMC5575927 (ACS chemical biology, 2017).

What is called IC50 is the concentration at which inhibition is half-maximal. A low value points to greater potency in that assay.

Where a SMILES comes first, the peptide text is derived from it. The star is where a group is joined. AMC = Cc1cc(=O)oc2cc(N*)ccc12; Boc = CC(C)(C)OC(=O)* Where only a bound is given, the exact number is not on record here.

Assay [1] relates to PmC11. Kind of assay: Michaelis-Menten kinetics of fluorogenic AMC substrate hydrolysis. It is filed as biochemical, Parabacteroides merdae. To be noted: 25 nM PmC11; PBS (pH 7.4), 5 mM DTT, 0.1 mM EDTA, 1 mM CaCl2, 0.1% CHAPS; 25 °C. In short, it runs like this:
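Recombinant His6-tagged WT PmC11 was expressed in E. coli, self-matured, and purified by Ni-NTA and anion exchange. Reactions were started by adding Ac-VLTK-AMC at 400 pM to 400 μM. Fluorescence (excitation 355 nm, emission 460 nm) was read every 20 s for 25 min. KM and kcat were obtained by Michaelis-Menten fitting of hydrolysis rates.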

The target in assay [2] is PmC11 (Parabacteroides merdae, UniProt A0A9Q4WVB1). Type of assay: biochemical. In short, it runs like this: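 Recombinant His6-tagged WT PmC11 was expressed in E. coli BL21DE3pLysS, self-matured during expression, and purified by Ni-NTA then anion exchange. Test compound was applied at decreasing amounts from 5 μM to 10 nM during the 30 min preincubation. IC50 was derived from the rate of substrate hydrolysis measured after substrate addition.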

The subject of assay [3] is PmC11. To be noted: ref [16]; cited from earlier work.
Assay [4] has as its system PmC11. Kind of assay: E64 inhibition of PmC11 proteolytic activity. It is filed as biochemical, Parabacteroides merdae. The settings on record: 4-fold excess of E64; Figure S5B.
The test system of assay [5] is clostripain. To be noted: rather than covalently modifying the catalytic cysteine; ref [38],[39]; cited from earlier work.

For the compound `CC(=O)N[C@H](C(=O)N[C@@H](CC(C)C)C(=O)N[C@H](C(=O)N[C@@H](CCCCN)C(=O)Nc1ccc2c(C)cc(=O)oc2c1)[C@@H](C)O)C(C)C` [Ac-VLTK-AMC] (Ac-VLTK-{AMC}), the “kcat/KM (catalytic efficiency)” value in assay [1] is reported as 1.6 x 10^5 s^−1M^−1.

`CC(=O)N[C@H](C(=O)N[C@@H](CC(C)C)C(=O)N[C@H](C(=O)N[C@@H](CCCCN)C(=O)COC(=O)c1c(C)cccc1C)[C@@H](C)O)C(C)C` [Ac-VLTK-AOMK, acetyl-Val-Leu-Thr-Lys acyloxymethyl ketone (2,6-dimethylbenzoic acid-derived acyloxy leaving group)] returned an IC50 in assay [2] of less than 25 nM.

With Boc-Val-Leu-Lys-{AMC}, the “hydrolysis by PmC11 (in words)” value in assay [3] is “hydrolyze”.

As for Z-Gly-Gly-Arg-AMC, the “hydrolysis by PmC11 (in words)” value in assay [3] is “hydrolyze”.

For `Cc1cc(=O)oc2cc(NC(=O)C(CCCN=C(N)N)NC(=O)c3ccccc3)ccc12.Cl` (stereo not shown) [Bz-Arg-AMC], the “hydrolysis by PmC11 (in words)” value in assay [3] is reported as “hydrolyze”.

`CC(C)C[C@H](NC(=O)[C@H]1O[C@@H]1C(=O)O)C(=O)NCCCCN=C(N)N` (relative stereo) [E64, L-trans-Epoxysuccinyl-leucylamido(4-guanidino)butane]: the “loss of proteolytic activity” value in assay [4] is on record as 30%. Further, the “manner of clostripain inhibition (in words)” value in assay [5] is listed as “reversible competitive”.
